Measured values published in ChEMBL document CHEMBL1255475, “Mutant prevention concentrations of four carbapenems against gram-negative rods” (2010).
In brackets after ≈: the same amount, converted by molar mass.

Key:
Assay type in all cases: functional
Escherichia coli [1] = assay: Antibacterial activity against beta-lactamase-negative Escherichia coli E347 incubated up to 7 days by agar dilution method; settings: E347, 168 h
Pseudomonas aeruginosa [2] = assay: Antibacterial activity against Pseudomonas aeruginosa P326 assessed as mutant prevention concentration after overnight incubation
Acinetobacter baumannii [3] = assay: Antibacterial activity against Acinetobacter baumannii A848 assessed as mutant prevention concentration after overnight incubation
Klebsiella pneumoniae [4] = assay: Antibacterial activity against beta-lactamase-positive ESBL-negative Klebsiella pneumoniae E473 assessed as mutant prevention concentration after overnight incubation
In short: (§1)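 Overnight growth on blood trypticase soy agar (35°C, air) was resuspended in 0.9% saline and counted on drug-free Mueller-Hinton agar. […] Colonies were retested by agar dilution to confirm mutants. MPC was the lowest concentration preventing resistant-mutant growth.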

Acinetobacter baumannii [5] = assay: Antibacterial activity against Acinetobacter baumannii A901 assessed as mutant prevention concentration after overnight incubation
Pseudomonas aeruginosa [6] = assay: Antibacterial activity against Pseudomonas aeruginosa P337 assessed as mutant prevention concentration after overnight incubation
Escherichia coli [7] = assay: Antibacterial activity against beta-lactamase-negative Escherichia coli E408 assessed as mutant prevention concentration after overnight incubation
Klebsiella pneumoniae [8] = assay: Antibacterial activity against beta-lactamase-positive ESBL-negative Klebsiella pneumoniae E511 assessed as mutant prevention concentration after overnight incubation; in short: as §1
Klebsiella pneumoniae [9] = assay: Antibacterial activity against beta-lactamase-negative Klebsiella pneumoniae E417 assessed as mutant prevention concentration after overnight incubation
Escherichia coli [10] = assay: Antibacterial activity against beta-lactamase-negative Escherichia coli E345 assessed as mutant prevention concentration after overnight incubation
Klebsiella pneumoniae [11] = assay: Antibacterial activity against beta-lactamase-negative Klebsiella pneumoniae E360 incubated up to 7 days by agar dilution method; settings: E360, 168 h
Pseudomonas aeruginosa [12] = assay: Antibacterial activity against Pseudomonas aeruginosa P356 assessed as mutant prevention concentration after overnight incubation
Escherichia coli [13] = assay: Antibacterial activity against beta-lactamase-positive ESBL-negative Escherichia coli E484 assessed as mutant prevention concentration after overnight incubation; in short: as §1
Klebsiella pneumoniae [14] = assay: Antibacterial activity against beta-lactamase-negative Klebsiella pneumoniae E358 assessed as mutant prevention concentration after overnight incubation
Escherichia coli [15] = assay: Antibacterial activity against beta-lactamase-positive ESBL-positive Escherichia coli E450 incubated up to 7 days by agar dilution method; settings: E450, 168 h
In short: (§2)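 MIC by CLSI agar dilution, with quality-control strains in each run. Beta-lactamase status was set by 30 μg cefazolin Kirby-Bauer disk diffusion. ESBL status was set by cefotaxime and ceftazidime disks (30 μg) with and without clavulanic acid (10 μg).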

Klebsiella pneumoniae [16] = assay: Antibacterial activity against beta-lactamase-positive ESBL-positive Klebsiella pneumoniae E476 incubated up to 7 days by agar dilution method; settings: E476, 168 h
Escherichia coli [17] = assay: Antibacterial activity against beta-lactamase-negative Escherichia coli E350 […] by agar dilution method
Acinetobacter baumannii [18] = assay: Antibacterial activity against Acinetobacter baumannii A851 assessed as mutant prevention concentration after overnight incubation
Klebsiella pneumoniae [19] = assay: Antibacterial activity against beta-lactamase-negative Klebsiella pneumoniae E359 incubated up to 7 days by agar dilution method; settings: E359, 168 h
Klebsiella pneumoniae [20] = assay: Antibacterial activity against beta-lactamase-negative Klebsiella pneumoniae E420 assessed as mutant prevention concentration after overnight incubation; in short: as §1
Pseudomonas aeruginosa [21] = assay: Antibacterial activity against Pseudomonas aeruginosa P327 assessed as mutant prevention concentration after overnight incubation
Klebsiella pneumoniae [22] = assay: Antibacterial activity against beta-lactamase-positive ESBL-positive Klebsiella pneumoniae E478 incubated up to 7 days by agar dilution method; settings: E478, 168 h
Klebsiella pneumoniae [23] = assay: Antibacterial activity against beta-lactamase-positive ESBL-positive Klebsiella pneumoniae E475 incubated up to 7 days by agar dilution method; settings: E475, 168 h
Escherichia coli [24] = assay: Antibacterial activity against beta-lactamase-negative Escherichia coli E409 assessed as mutant prevention concentration after overnight incubation
Escherichia coli [25] = assay: Antibacterial activity against beta-lactamase-positive ESBL-negative Escherichia coli E430 incubated up to 7 days by agar dilution method; settings: E430, 168 h; in short: as §2
Escherichia coli [26] = assay: Antibacterial activity against beta-lactamase-positive ESBL-positive Escherichia coli E452 incubated up to 7 days by agar dilution method; settings: E452, 168 h; in short: as §2
Klebsiella pneumoniae [27] = assay: Antibacterial activity against beta-lactamase-negative Klebsiella pneumoniae E418 incubated up to 7 days by agar dilution method; settings: E418, 168 h
Klebsiella pneumoniae [28] = assay: Antibacterial activity against beta-lactamase-positive ESBL-negative Klebsiella pneumoniae E480 incubated up to 7 days by agar dilution method; settings: E480, 168 h
Acinetobacter baumannii [29] = assay: Antibacterial activity against Acinetobacter baumannii A931 assessed as mutant prevention concentration after overnight incubation
Acinetobacter baumannii [30] = assay: Antibacterial activity against Acinetobacter baumannii A903 assessed as mutant prevention concentration after overnight incubation
Acinetobacter baumannii [31] = assay: Antibacterial activity against Acinetobacter baumannii A885 assessed as mutant prevention concentration after overnight incubation
Klebsiella pneumoniae [32] = assay: Antibacterial activity against beta-lactamase-positive ESBL-positive Klebsiella pneumoniae E457 incubated up to 7 days by agar dilution method; settings: E457, 168 h; in short: as §2
Escherichia coli [33] = assay: Antibacterial activity against beta-lactamase-positive ESBL-positive Escherichia coli E458 incubated up to 7 days by agar dilution method; settings: E458, 168 h; in short: as §2
Klebsiella pneumoniae [34] = assay: Antibacterial activity against beta-lactamase-positive ESBL-positive Klebsiella pneumoniae E476 assessed as mutant prevention concentration after overnight incubation; in short: as §1
Acinetobacter baumannii [35] = assay: Antibacterial activity against Acinetobacter baumannii A897 assessed as mutant prevention concentration after overnight incubation
Klebsiella pneumoniae [36] = assay: Antibacterial activity against beta-lactamase-negative Klebsiella pneumoniae E362 assessed as mutant prevention concentration after overnight incubation
Escherichia coli [37] = assay: Antibacterial activity against beta-lactamase-negative Escherichia coli E409 […] by agar dilution method
Escherichia coli [38] = assay: Antibacterial activity against beta-lactamase-positive ESBL-positive Escherichia coli E451 assessed as mutant prevention concentration after overnight incubation; in short: as §1
Klebsiella pneumoniae [39] = assay: Antibacterial activity against beta-lactamase-negative Klebsiella pneumoniae E359 assessed as mutant prevention concentration after overnight incubation
Escherichia coli [40] = assay: Antibacterial activity against beta-lactamase-positive ESBL-negative Escherichia coli E483 […] by agar dilution method
Pseudomonas aeruginosa [41] = assay: Antibacterial activity against Pseudomonas aeruginosa P373 assessed as mutant prevention concentration after overnight incubation
Klebsiella pneumoniae [42] = assay: Antibacterial activity against beta-lactamase-positive ESBL-negative Klebsiella pneumoniae E480 assessed as mutant prevention concentration after overnight incubation; in short: as §1
Acinetobacter baumannii [43] = assay: Antibacterial activity against Acinetobacter baumannii A890 assessed as mutant prevention concentration after overnight incubation
Pseudomonas aeruginosa [44] = assay: Antibacterial activity against Pseudomonas aeruginosa P338 assessed as mutant prevention concentration after overnight incubation
Pseudomonas aeruginosa [45] = assay: Antibacterial activity against Pseudomonas aeruginosa P358 assessed as mutant prevention concentration after overnight incubation
Acinetobacter baumannii [46] = assay: Antibacterial activity against Acinetobacter baumannii A911 assessed as mutant prevention concentration after overnight incubation
Acinetobacter baumannii [47] = assay: Antibacterial activity against Acinetobacter baumannii A910 assessed as mutant prevention concentration after overnight incubation
Klebsiella pneumoniae [48] = assay: Antibacterial activity against beta-lactamase-positive ESBL-positive Klebsiella pneumoniae E453 incubated up to 7 days by agar dilution method; settings: E453, 168 h; in short: as §2

C[C@@H](O)[C@H]1C(=O)N2C(C(=O)O)=C(S[C@@H]3CN[C@H](CNS(N)(=O)=O)C3)[C@H](C)[C@H]12 [DORIPENEM]
MIC (Escherichia coli [1]): 0.03 µg/mL (≈ 0.0713 µM)
MPC (Pseudomonas aeruginosa [2]): 16 µg/mL
MPC (Acinetobacter baumannii [3]): 16 µg/mL
MPC (Klebsiella pneumoniae [4]): 8 µg/mL
MPC (Acinetobacter baumannii [5]): 8 µg/mL
MPC (Pseudomonas aeruginosa [6]): 8 µg/mL
MPC (Escherichia coli [7]): 0.06 µg/mL
MPC (Klebsiella pneumoniae [8]): >64 µg/mL
MPC (Klebsiella pneumoniae [9]): 0.125 µg/mL
MPC (Escherichia coli [10]): 0.06 µg/mL
MIC (Klebsiella pneumoniae [11]): 0.06 µg/mL (≈ 0.143 µM)
MPC (Pseudomonas aeruginosa [12]): >4 µg/mL
MPC (Escherichia coli [13]): 8 µg/mL
MPC (Klebsiella pneumoniae [14]): 0.125 µg/mL
MIC (Escherichia coli [15]): 0.03 µg/mL (≈ 0.0713 µM)
MIC (Klebsiella pneumoniae [16]): 2 µg/mL (≈ 4.76 µM)
MIC (Escherichia coli [17]): 0.06 µg/mL (≈ 0.143 µM)
MPC (Acinetobacter baumannii [18]): 16 µg/mL
MIC (Klebsiella pneumoniae [19]): 0.06 µg/mL (≈ 0.143 µM)
MPC (Klebsiella pneumoniae [20]): 0.06 µg/mL
MPC (Pseudomonas aeruginosa [21]): 4 µg/mL
MIC (Klebsiella pneumoniae [22]): 2 µg/mL (≈ 4.76 µM)
MIC (Klebsiella pneumoniae [23]): 2 µg/mL (≈ 4.76 µM)
MPC (Escherichia coli [24]): 0.125 µg/mL
MIC (Escherichia coli [25]): 0.03 µg/mL (≈ 0.0713 µM)
MIC (Escherichia coli [26]): 0.03 µg/mL (≈ 0.0713 µM)
MIC (Klebsiella pneumoniae [27]): 0.125 µg/mL (≈ 0.297 µM)
MIC (Klebsiella pneumoniae [28]): 2 µg/mL (≈ 4.76 µM)
MPC (Acinetobacter baumannii [29]): 2 µg/mL
MPC (Acinetobacter baumannii [30]): 4 µg/mL
MPC (Acinetobacter baumannii [31]): 8 µg/mL
MIC (Klebsiella pneumoniae [32]): 0.06 µg/mL (≈ 0.143 µM)
MIC (Escherichia coli [33]): 0.03 µg/mL (≈ 0.0713 µM)
MPC (Klebsiella pneumoniae [34]): 8 µg/mL
MPC (Acinetobacter baumannii [35]): 1 µg/mL
MPC (Klebsiella pneumoniae [36]): 0.125 µg/mL
MIC (Escherichia coli [37]): 0.03 µg/mL (≈ 0.0713 µM)
MPC (Escherichia coli [38]): 0.06 µg/mL
MPC (Klebsiella pneumoniae [39]): 0.125 µg/mL
MIC (Escherichia coli [40]): 0.25 µg/mL (≈ 0.595 µM)
MPC (Pseudomonas aeruginosa [41]): >4 µg/mL
MPC (Klebsiella pneumoniae [42]): 8 µg/mL
MPC (Acinetobacter baumannii [43]): 1 µg/mL
MPC (Pseudomonas aeruginosa [44]): 4 µg/mL
MPC (Pseudomonas aeruginosa [45]): 64 µg/mL
MPC (Acinetobacter baumannii [46]): 8 µg/mL
MPC (Acinetobacter baumannii [47]): 4 µg/mL
MIC (Klebsiella pneumoniae [48]): 0.06 µg/mL (≈ 0.143 µM)

C[C@@H](O)[C@H]1C(=O)N2C(C(=O)O)=C(SCCNC=N)C[C@H]12 [IMIPENEM ANHYDROUS]
MPC (Pseudomonas aeruginosa [2]): 32 µg/mL
MPC (Acinetobacter baumannii [3]): 8 µg/mL
MPC (Klebsiella pneumoniae [4]): 16 µg/mL
MPC (Acinetobacter baumannii [5]): 8 µg/mL
MPC (Pseudomonas aeruginosa [6]): 16 µg/mL
MPC (Escherichia coli [7]): 1 µg/mL
MPC (Klebsiella pneumoniae [8]): 64 µg/mL
MPC (Klebsiella pneumoniae [9]): 0.5 µg/mL
MPC (Escherichia coli [10]): 0.5 µg/mL
MPC (Pseudomonas aeruginosa [12]): >32 µg/mL
MPC (Escherichia coli [13]): >16 µg/mL
MPC (Klebsiella pneumoniae [14]): 0.5 µg/mL
MPC (Acinetobacter baumannii [18]): 8 µg/mL
MPC (Klebsiella pneumoniae [20]): 0.25 µg/mL
MPC (Pseudomonas aeruginosa [21]): 16 µg/mL
MPC (Escherichia coli [24]): 1 µg/mL
MPC (Acinetobacter baumannii [29]): 1 µg/mL
MPC (Acinetobacter baumannii [30]): 1 µg/mL
MPC (Acinetobacter baumannii [31]): 8 µg/mL
MPC (Klebsiella pneumoniae [34]): >16 µg/mL
MPC (Acinetobacter baumannii [35]): 1 µg/mL
MPC (Klebsiella pneumoniae [36]): 1 µg/mL
MPC (Escherichia coli [38]): 0.5 µg/mL
MPC (Klebsiella pneumoniae [39]): 1 µg/mL
MPC (Pseudomonas aeruginosa [41]): 32 µg/mL
MPC (Klebsiella pneumoniae [42]): >16 µg/mL
MPC (Acinetobacter baumannii [43]): 1 µg/mL
MPC (Pseudomonas aeruginosa [44]): 16 µg/mL
MPC (Pseudomonas aeruginosa [45]): 128 µg/mL
MPC (Acinetobacter baumannii [46]): 8 µg/mL
MPC (Acinetobacter baumannii [47]): 8 µg/mL
